# From ChEMBL document CHEMBL1122794, “[(Arylcarbonyl)oxy]propanolamines. 1. Novel beta-blockers with ultrashort duration of action” (J Med Chem, 1984)
# Experiments:
# Canis familiaris [1] = species on record: Canis familiaris; experiment: Percent inhibition of isoproterenol induced tachycardia at a dose of 15 microg (3-h infusion period); type: functional, Canis lupus familiaris
# Canis familiaris [2] = species on record: Canis familiaris; experiment: Time taken for 80% recovery at a dose of 15 microg (3-h infusion period); type: functional, organism-based; settings: Canis lupus familiaris
# [3] = T1/2 in canine blood; type: ADME, […], Canis lupus familiaris; settings: dog
# Procedure, shortened: (§1)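 1 mL of solution containing 50 µg of compound was added to 1 mL of dog or human whole blood, or to 1 mL of 33% (w/v) canine liver homogenate. They were assayed by HPLC on a phenyl column with 60% acetonitrile/40% 0.05 M sodium phosphate (pH 6.6) and UV detection. Half-life was read graphically from concentration versus time.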
# [4] = Stability at pH 7.4 and 37 degree Celsius (after 18 h); type: physicochemical; settings: buffer
# Procedure, shortened: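 Chemical stability was tested in pH 7.4 buffer at 37 °C. The percentage of parent compound remaining after 18 h of incubation was recorded.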
# Canis familiaris [5] = species on record: Canis familiaris; experiment: Time taken for 80% recovery at a dose of 106 microg (3-h infusion period); type: functional, organism-based; settings: Canis lupus familiaris
# [6] = Time in which 1/2 of the initial amount disappeared in canine liver(106); type: ADME, […], Canis lupus familiaris; settings: dog; procedure, shortened: as §1
# [7] = Time in which 1/2 of the initial amount disappeared in human blood.; type: ADME, organism-based; procedure, shortened: as §1
# Adrenergic receptor beta [8] = biological target: T1, Adrenergic receptor beta (Homo sapiens, UniProt P08588+P07550+P13945); experiment: In vitro blocking of beta adrenergic receptor in guinea pig trachea; type: tissue-based, Cavia porcellus; settings: target entry is the homologue from another species
# Canis familiaris [9] = species on record: Canis familiaris; experiment: Time taken for 80% recovery at a dose of 20 microg (3-h infusion period); type: functional, organism-based; settings: Canis lupus familiaris
# [10] = Selectivity determined by expression 10[pA2(atria) - pA2 (trachea)] in guinea pig; type: functional, Cavia porcellus
# [11] = t1/2 in canine liver; type: ADME, Canis lupus familiaris; settings: dog
# Adrenergic receptor beta [12] = biological target: T1, Adrenergic receptor beta; experiment: In Vitro inhibition of the beta adrenergic receptor in guinea pig atria; type: tissue-based, Cavia porcellus; settings: target entry is the homologue from another species
# Canis familiaris [13] = species on record: Canis familiaris; experiment: Percent inhibition of isoproterenol induced tachycardia at a dose of 20 microg (3-h infusion period); type: functional, Canis lupus familiaris
# [14] = Time in which 1/2 of the initial amount disappeared in human blood; type: ADME, organism-based; procedure, shortened: as §1
# Canis familiaris [15] = species on record: Canis familiaris; experiment: Percent inhibition of isoproterenol induced tachycardia at a dose of 23 microg (3-h infusion period); type: functional, Canis lupus familiaris
# Canis familiaris [16] = species on record: Canis familiaris; experiment: Time taken for 80% recovery at a dose of 23 microg (3-h infusion period); type: functional, organism-based; settings: Canis lupus familiaris
# Canis familiaris [17] = species on record: Canis familiaris; experiment: Time taken for 80% recovery at a dose of 8 microg (3-h infusion period); type: functional, organism-based; settings: Canis lupus familiaris
# Procedure, shortened: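 After the infusion ended, the time to 80% recovery of the blockade was recorded as duration of action. The listed dose is the average amount infused per minute over the 3-h period, in µg/(kg min).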
# Canis familiaris [18] = species on record: Canis familiaris; experiment: Percent inhibition of isoproterenol induced tachycardia at a dose of 8 microg (3-h infusion period); type: functional, Canis lupus familiaris
# Canis familiaris [19] = species on record: Canis familiaris; experiment: Time taken for 80% recovery at a dose of 1 microg (3-h infusion period); type: functional, organism-based; settings: Canis lupus familiaris
# Canis familiaris [20] = species on record: Canis familiaris; experiment: Percent inhibition of isoproterenol induced tachycardia at a dose of 1 microg (3-h infusion period); type: functional, Canis lupus familiaris
# [21] = Time in which 1/2 of the initial amount disappeared in canine liver (44); type: ADME, […], Canis lupus familiaris; settings: dog; procedure, shortened: as §1
# Canis familiaris [22] = species on record: Canis familiaris; experiment: Percent inhibition of isoproterenol induced tachycardia at a dose of 3.3 microg (3-h infusion period); type: functional, Canis lupus familiaris
# Canis familiaris [23] = species on record: Canis familiaris; experiment: Time taken for 80% recovery at a dose of 3.3 microg (3-h infusion period); type: functional, organism-based; settings: Canis lupus familiaris
# Canis familiaris [24] = species on record: Canis familiaris; experiment: Time taken for 80% recovery at a dose of 57/122 microg (3-h infusion period); type: functional, organism-based; settings: Canis lupus familiaris
# Canis familiaris [25] = species on record: Canis familiaris; experiment: Percent inhibition of isoproterenol induced tachycardia at a dose of 57/122 microg (3-h infusion period); type: functional, Canis lupus familiaris
# Canis familiaris [26] = species on record: Canis familiaris; experiment: Time taken for 80% recovery at a dose of 4 microg (3-h infusion period); type: functional, organism-based; settings: Canis lupus familiaris
# Canis familiaris [27] = species on record: Canis familiaris; experiment: Percent inhibition of isoproterenol induced tachycardia at a dose of 4 microg (3-h infusion period); type: functional, Canis lupus familiaris
half-life [3] [min],half-life [7] [min],pA2 (Adrenergic receptor beta [8]),half-life [11] [min],pA2 (Adrenergic receptor beta [12]),Structure (SMILES),Selectivity [10],also measured
7,1.7,7.1,,,CC(C)NCC(O)COC(=O)c1ccccc1F (stereo not drawn),,remaining at 18 h [4]: 83%; Recovery time (Canis familiaris [5]): 25 min; half-life [6]: 4 min
30,1.6,8,10,6.8,CC(C)(C)NCC(O)COC(=O)c1ccccc1F (stereo not drawn),-16,remaining at 18 h [4]: 98%; Recovery time (Canis familiaris [9]): 17 min; Inhibition (Canis familiaris [13]): 60%
,,6.5,,6.6,CC(C)(C)NCC(O)COC(=O)c1ccc([N+](=O)[O-])cc1Cl (stereo not drawn),1,Inhibition (Canis familiaris [15]): 85%; Recovery time (Canis familiaris [16]): > 60 min
20,,,3.5,,CC(C)C(=O)NCC(C)(C)NCC(O)COC(=O)c1ccccc1F (stereo not drawn),,Inhibition (Canis familiaris [22]): 62%; Recovery time (Canis familiaris [23]): 22 min
15,,7.9,,7,CC(C)(CNS(=O)(=O)c1ccccc1)NCC(O)COC(=O)c1ccccc1F.O=C(O)C(=O)O (stereo not drawn),1,Recovery time (Canis familiaris [24]): 6 min; Inhibition (Canis familiaris [25]): 43%
> 180,56,6.5,> 180,7.4,CC(C)(C)NCC(O)COC(=O)c1ccc(O)cc1 (stereo not drawn),9,Recovery time (Canis familiaris [26]): > 60 min; Inhibition (Canis familiaris [27]): 71%

# Further lines, the molecule ahead of its results:
Structure (SMILES),half-life [3] [min],half-life [7] [min],pA2 (Adrenergic receptor beta [8]),half-life [11] [min],pA2 (Adrenergic receptor beta [12]),Selectivity [10],also measured
CC(=O)NCC(C)(C)NCC(O)COC(=O)c1ccccc1F (stereo not drawn),7.5,,,,,,Inhibition (Canis familiaris [1]): 61%; Recovery time (Canis familiaris [2]): 35 min
CC(C)(C)NCC(O)COC(=O)c1ccc(F)cc1 (stereo not drawn),16,,8,66,7.3,-5,half-life [14]: 11.5 min
CC(C)(CNC(=O)C1CCCCC1)NCC(O)COC(=O)c1ccccc1F (stereo not drawn),,,7.2,,7.7,3,Recovery time (Canis familiaris [17]): 12 min; Inhibition (Canis familiaris [18]): 61%
CC(C)(CNC(N)=O)NCC(O)COC(=O)c1ccccc1F (stereo not drawn) [FLESTOLOL],15,,8.4,2.5,8.1,-2,Recovery time (Canis familiaris [19]): 21 min; Inhibition (Canis familiaris [20]): 49%
CC(C)NCC(O)COC(=O)c1ccccc1Cl (stereo not drawn),28,1.7,,,,,half-life [21]: 12 min; remaining at 18 h [4]: 92%
